According to paper PMC4437580 (Bioorganic & medicinal chemistry letters, 2014):
Each block holds one molecule with its values, some of them ahead of it.

Experiments:
Asf1-H3/H4 = Asf1-H3/H4 (Homo sapiens, UniProt Q9Y294); assay: Asf1-H3/H4 binding inhibition
MDA-MB-231 cells = assay: Cell viability, trypan blue exclusion; type: cell-based; conditions: drug 24 μM, 24-hour treatment
Method in brief: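 MDA-MB-231 cells grown to 80% confluence, harvested, seeded at 1.5 × 10^5 cells/mL and left overnight. Medium replaced with FBS-free medium containing test compound at 24 μM. FBS added after 1 h, then a further 24 h exposure. Cell density counted by trypan blue exclusion. Viability (%) = treated density / DMSO-only control density × 100.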

untagged Asf1 = untagged Asf1 (Homo sapiens, UniProt Q9Y294); assay: ALPHA binding studies with Asf1; conditions: two different versions of ALPHA; data not shown
untagged Asf1, sequence (Q9Y294 1-155): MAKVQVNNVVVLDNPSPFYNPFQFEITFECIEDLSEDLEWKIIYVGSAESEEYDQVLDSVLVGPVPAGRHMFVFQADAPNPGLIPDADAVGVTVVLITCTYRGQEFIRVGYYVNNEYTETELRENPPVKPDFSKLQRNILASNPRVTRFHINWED

Asf1-H3/H4, sequence (Q9Y294 1-155): as above

SMILES: O=C(N/N=C/c1cc(Br)ccc1O)c1ccncc1 [Compound 47]
- Asf1-H3/H4 binding potency/activity, in words (Asf1-H3/H4): significant boost in potency
- Assay interference (metal scavenging) (Asf1-H3/H4; upon further analysis): false positive results

SMILES: COc1ccc(-c2cc([C@@H](O)[C@@H]3CCCCN3)c3ccccc3n2)cc1.Cl [Compound 1]
- Cell viability (cytotoxicity), in words (MDA-MB-231 cells): potently inhibit cell viability
- Binding to untagged Asf1, in words (untagged Asf1): not to bind

SMILES: COc1cc(/C=N/N(C)C(=O)c2ccc(NC(=O)c3ccccc3)cc2)cc(Br)c1O [Compound 52]
- Asf1-H3/H4 binding potency/activity, in words (Asf1-H3/H4): tolerated

SMILES: COc1cc(/C=N/NC(=O)C2CCOCC2)cc(Br)c1O [Compound 26]
- Asf1-H3/H4 binding potency/activity, in words (Asf1-H3/H4): ineffective

SMILES: COc1cc(/C=N/NC(=O)c2ccc(NC(=O)c3ccccc3)c(COCCN(C)C)c2)cc(Br)c1O [Compound 33]
- Asf1-H3/H4 binding potency/activity, in words (Asf1-H3/H4): did not improve potency

Other lines, results leading:

- Asf1-H3/H4 binding potency/activity, in words (Asf1-H3/H4): significant loss of potency
SMILES: COc1cc(/C=N/NC(=O)c2ccc(NC(C)=O)cc2)cc(Br)c1O [Compound 18]

- Asf1-H3/H4 binding potency/activity, in words (Asf1-H3/H4): ineffective
SMILES: COc1cc(/C=N/NC(=O)C2CCNCC2)cc(Br)c1O [Compound 25]
